Assay results of several laboratories.
Each line is one published result; the experiments were not run side by side.
Adora2a: Adenosine receptor A2a (Adora2a, Rattus norvegicus, UniProt P30543)
AGTR2: Type-2 angiotensin II receptor (AGTR2, Homo sapiens, UniProt P50052)
Urease: Urease (Canavalia ensiformis, UniProt P07374)
DRD1: D(1A) dopamine receptor (DRD1, Homo sapiens, UniProt P21728)

For CCc1nc2cc(OCCCCN3CCC(c4cccc(Cl)c4Cl)CC3)ccc2s1, the Ki was 0.58 µM (Sodium-dependent serotonin transporter (SLC6A4, Homo sapiens, UniProt P31645); ligand displacement, radioligand).
With CC(C)CCCC(C)N1CCCn2c1nc1c2c(=O)n(C)c(=O)n1C (stereo not shown) the Ki was 2.03 µM (Adora2a; ligand displacement, radioligand; cell membranes).
For N#Cc1c(N)nc(SCc2cccc(C(=O)O)c2)c(C#N)c1-c1ccccc1, the Ki was 0.634 µM (Adora2a; ligand displacement, radioligand; cell membranes).
The Ki of C=CCN1CCCn2c1nc1c2c(=O)n(C)c(=O)n1C is reported as 2.62 µM (Adora2a; ligand displacement, radioligand; cell membranes).
CCc1ccc(C(=O)N[C@H](C(=O)O)C(C)CC)cc1C(=O)N(C)Cc1ccccc1 (stereo in doubt) gave a Ki of 16 µM (AGTR2; ligand displacement in cells, radioligand).
The Ki of Oc1ccccc1OCc1nn2c(-c3cccc(Br)c3)nnc2s1 is reported as 2.25 µM (Urease; enzyme activity, inhibitor).
With CC(C)N1CCCn2c1nc1c2c(=O)n(C)c(=O)n1C the Ki was 4.95 µM (Adora2a; ligand displacement, radioligand; cell membranes).
For CC1Cc2ccccc2N1C(=O)NCCCCN(C)[C@@H]1Cc2cccc3[nH]c(=O)n(c23)C1 (mixture of isomers), the Ki was greater than 10 µM (DRD1; ligand displacement, radioligand).
The Ki of N#Cc1c(N)nc(SCC(N)=O)c(C#N)c1-c1ccc(O)cc1 is reported as 0.338 µM (Adora2a; ligand displacement, radioligand; cell membranes).
COc1ccccc1N1CCN(CCCCN2CCc3ccccc3C2=O)CC1 gave a Ki of 1.62 µM (DRD1; cell-free assay, radioligand).
CCC(C)[C@H](NC(=O)c1ccc(C)c(C(=O)N(CC)CC)c1)C(=O)O (stereo in doubt) gave a Ki of 2.4 µM (AGTR2; ligand displacement in cells, radioligand).
The Ki of CCCCCN1CCCn2c1nc1c2c(=O)n(C)c(=O)n1C is reported as 3.06 µM (Adora2a; ligand displacement, radioligand; cell membranes).
With CCC(C)[C@H](NC(=O)c1ccc(C)c(C(=O)N(Cc2ccccc2)Cc2ccccc2)c1)C(=O)O (stereo in doubt) the Ki was 2.5 µM (AGTR2; ligand displacement in cells, radioligand).
The Ki of CCCCN1CCCn2c1nc1c2c(=O)n(CCC)c(=O)n1CCC is reported as 0.3 µM (Adora2a; ligand displacement, radioligand; cell membranes).
The Ki of CC(=O)NO is reported as 18.1 µM (Urease; enzyme activity, inhibitor).
N#Cc1c(N)nc(SCC(N)=O)c(C#N)c1-c1ccc2c(c1)OCO2 gave a Ki of 0.429 µM (Adora2a; ligand displacement, radioligand; cell membranes).
CCC(C)[C@H](NC(=O)c1ccc(C(=O)N(Cc2ccccc2)Cc2ccccc2)cc1)C(=O)O (stereo in doubt) has a Ki of 35 µM (AGTR2; ligand displacement in cells, radioligand).
COc1ccc(-c2c(C#N)c(N)nc3sc(C(N)=O)c(N)c23)cc1 gave a Ki of 0.561 µM (Adora2a; ligand displacement, radioligand; cell membranes).
CCC(C)[C@H](NC(=O)c1cccc(C(=O)N(CC)CC)c1)C(=O)O (stereo in doubt) gave a Ki of 22 µM (AGTR2; ligand displacement in cells, radioligand).
CCC(C)N1CCCn2c1nc1c2c(=O)n(C)c(=O)n1C (stereo not shown) has a Ki of 4.64 µM (Adora2a; ligand displacement, radioligand; cell membranes).
CCc1ccc(C(=O)N[C@H](C(=O)O)C(C)CC)cc1C(=O)N(Cc1ccccc1)Cc1ccccc1 (stereo in doubt) gave a Ki of 4.4 µM (AGTR2; ligand displacement in cells, radioligand).
With COc1ccc(-c2c(C#N)c(N)nc(SCC(N)=O)c2C#N)cc1 the Ki was 1.47 µM (Adora2a; ligand displacement, radioligand; cell membranes).
The Ki of CCC(C)[C@H](NC(=O)c1cccc(C(=O)N(C)Cc2ccccc2)c1)C(=O)O (stereo in doubt) is reported as 9 µM (AGTR2; ligand displacement in cells, radioligand).
With Cc1cccc(CSc2nc(N)c(C#N)c(-c3cccc(O)c3)c2C#N)n1 the Ki was 0.0206 µM (Adora2a; ligand displacement, radioligand; cell membranes).
With CCCCN1CCCn2c1nc1c2c(=O)n(C)c(=O)n1C the Ki was 1.75 µM (Adora2a; ligand displacement, radioligand; cell membranes).
